Results taken from ChEMBL document CHEMBL3227917, “Structure-activity relationships of dimeric Catharanthus alkaloids. 2. Experimental antitumor activities of N-substituted deacetylvinblastine amide (vindesine) sulfates” (J Med Chem, 1979).

How the values were obtained:
[1] = Antitumor activity against mouse Ridgway osteogenic sarcoma allografted in AKR mouse assessed as tumor growth inhibition at 0.10 mg/kg, ip administered daily for 8 to 10 days compound treatment commenced 8 days after tumor implantation; type: functional; details: route intraperitoneal, read-out: TGI
[2] = tested on: CHO; assay: Mitotic arrest in CHO cells assessed as increase in cell accumulation at 0.02 ug/ml; type: functional, Cricetulus griseus
Summary of the method: (§1)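 Chinese hamster ovary cells in tissue culture, scored for mitotic arrest as increase in cells in mitotic arrest over control: +++, 40–50%; ++, 15–40%; +, 10–15%; ±, 7–10%; –, 3–7%. Cytotoxicity noted separately.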

[3] = Antitumor activity against mouse P1534 cells allografted in DBA2 mouse assessed as tumor growth inhibition at 0.25 mg/kg, ip administered daily for 8 to 10 days; type: functional; details: route intraperitoneal, read-out: TGI
Summary of the method: (§2)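 P1534(J) leukemia implanted sc in DBA2 mice; sulfate salts dosed ip daily for 8–10 days. Growth inhibition scored –, 0–25%; +, 26–50%; ++, 51–75%; +++, 76–100%; T, lethal to ≥5 of 10 animals per group. Average of one or more tests.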

[4] = Antitumor activity against mouse Gardner lymphosarcoma allografted in C3H mouse assessed as tumor growth inhibition at 0.20 mg/kg, ip administered daily for 8 to 10 days; type: functional; details: route intraperitoneal, read-out: TGI
Summary of the method: (§3)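 Gardner lymphosarcoma in C3H mice; sulfate salts unless noted, given ip daily for 8–10 days, treatment starting 8 days after tumor implantation. Tumor growth inhibition scored as –, 0–25%; +, 26–50%; ++, 51–75%; +++, 76–100%; T, lethal to ≥5 of 10 animals per group. Average of one or more tests.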

[5] = Antitumor activity against mouse Ridgway osteogenic sarcoma allografted in AKR mouse assessed as tumor growth inhibition at 0.20 mg/kg, ip administered daily for 8 to 10 days compound treatment commenced 8 days after tumor implantation; type: functional; details: route intraperitoneal, read-out: TGI
[6] = Antitumor activity against mouse Gardner lymphosarcoma allografted in C3H mouse assessed as tumor growth inhibition at 0.40 mg/kg, ip administered daily for 8 to 10 days; type: functional; details: route intraperitoneal, read-out: TGI; summary of the method: as §3
[7] = tested on: Mus musculus; assay: Toxicity in mouse assessed as body weight at 0.5 mg/kg, ip administered twice per week for 4 weeks, then three doses per week for 3 weeks and finally six doses per week for 2 weeks measured at week 9 (reference value: 18.5 +/- 0.5 gms); details: in vivo
[8] = Antitumor activity against mouse Ridgway osteogenic sarcoma allografted in AKR mouse assessed as tumor growth inhibition at 0.05 mg/kg, ip administered daily for 8 to 10 days compound treatment commenced 8 days after tumor implantation; type: functional; details: route intraperitoneal, read-out: TGI
[9] = Antitumor activity against mouse Gardner lymphosarcoma allografted in C3H mouse assessed as tumor growth inhibition at 0.10 mg/kg, ip administered daily for 8 to 10 days; type: functional; details: route intraperitoneal, read-out: TGI; summary of the method: as §3
[10] = tested on: CHO; assay: Mitotic arrest in CHO cells assessed as increase in cell accumulation at 0.002 ug/ml; type: functional, Cricetulus griseus; summary of the method: as §1
[11] = Antitumor activity against mouse Gardner lymphosarcoma allografted in C3H mouse assessed as tumor growth inhibition at 0.30 mg/kg, ip administered daily for 8 to 10 days; type: functional; details: route intraperitoneal, read-out: TGI; summary of the method: as §3
[12] = Antitumor activity against mouse Gardner lymphosarcoma allografted in C3H mouse assessed as tumor growth inhibition at 0.05 mg/kg, ip administered daily for 8 to 10 days; type: functional; details: route intraperitoneal, read-out: TGI; summary of the method: as §3
[13] = Antitumor activity against mouse Ridgway osteogenic sarcoma allografted in AKR mouse assessed as tumor growth inhibition at 0.40 mg/kg, ip administered daily for 8 to 10 days compound treatment commenced 8 days after tumor implantation; type: functional; details: route intraperitoneal, read-out: TGI
[14] = tested on: Mus musculus; assay: Toxicity in C3H mouse allografted with mouse Gardner lymphosarcoma assessed as lethality at 0.5 mg/kg, ip administered daily for 8 to 10 days; type: organism-based; design: dose 0.5 mg/kg, route intraperitoneal; details: in vivo
Summary of the method: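 Tumor-bearing mice given sulfate salts ip daily for 8–10 days; values are the average of one or more tests. Toxic means lethal to ≥5 of 10 animals per group.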

[15] = Antitumor activity against mouse Ridgway osteogenic sarcoma allografted in AKR mouse assessed as tumor growth inhibition at 0.30 mg/kg, ip administered daily for 8 to 10 days compound treatment commenced 8 days after tumor implantation; type: functional; details: route intraperitoneal, read-out: TGI
[16] = tested on: P388/VCR; assay: Antitumor activity against mouse P388/VCR cells allografted in CD2F1 mouse assessed as increase in host lifespan at 0.648 mg/kg, ip administered on days 1, 5 and 9; type: functional; details: route intraperitoneal
Summary of the method: (§4)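 Groups of eight male CD2F1 mice bearing P388 leukemia, run at NCI. Sulfate salts given ip on days 1, 5 and 9. Read-out is percent increase in lifespan.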

[17] = tested on: P388/VCR; assay: Antitumor activity against mouse P388/VCR cells allografted in B6D2F1 mouse assessed as increase in host lifespan at 0.90 mg/kg, ip administered on days 1, 5 and 9; type: functional; details: dose 0.9 mg/kg; route intraperitoneal
Summary of the method: (§5)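 P388/VCR leukemia in groups of 10 B6D2F1 mice, run at Lilly using the cell strain received from NCI. Sulfate salts given ip on days 1, 5 and 9. Read-out is percent increase in lifespan.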

[18] = tested on: Mus musculus; assay: Toxicity in DBA2 mouse allografted with mouse P1534 cells at 0.40 mg/kg, ip administered daily for 8 to 10 days; type: organism-based; design: dose 0.4 mg/kg, route intraperitoneal; details: in vivo, 0.4 mg/kg; summary of the method: as §2
[19] = tested on: Mus musculus; assay: Toxicity in mouse assessed as body weight at 0.5 mg/kg, ip administered twice per week for 4 weeks, then three doses per week for 3 weeks and finally six doses per week for 2 weeks measured during 9-weeks (reference value: 18.5 +/- 0.5 gms); type: organism-based; design: dose 0.5 mg/kg, route intraperitoneal; details: in vivo, 1512 h
[20] = tested on: P388/S; assay: Antitumor activity against mouse P388/S cells allografted in CD2F1 mouse assessed as increase in host lifespan at 1.80 mg/kg, ip administered on days 1, 5 and 9; type: functional; details: dose 1.8 mg/kg; route intraperitoneal
Summary of the method: (§6)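 Groups of eight male CD2F1 mice, tested at the NCI. Compounds were given as sulfate salts, dosed in mg/kg ip on days 1, 5 and 9. Activity was read as percent increase in lifespan against the leukemia line.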

[21] = tested on: B16; assay: Antitumor activity against mouse B16 cells allografted in C57BL/6 mouse assessed as prolongation of host survival at 0.60 mg/kg, ip administered on days 1,5 and 9; type: functional; details: route intraperitoneal
Summary of the method: (§7)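 B16 melanoma cells (10⁶ inoculum) implanted ip in C57BL/6 mice; groups of 10. Sulfate salts unless noted, given ip on days 1, 5 and 9. Single test. Survival prolongation is expressed as percent versus controls, with survivors counted on day 60. Toxic means deaths of ≥5 of 10 animals before the first control death.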

[22] = tested on: Mus musculus; assay: Toxicity in CD2F1 mouse allografted with mouse P388/S cells at 3.00 mg/kg, ip administered on days 1, 5 and 9; type: organism-based; design: dose 3 mg/kg, route intraperitoneal; details: in vivo
[23] = Antitumor activity against mouse P388/VCR/I/63 cells allografted in Dublin-CDF1 mouse assessed as day of host death at 2.0 mg/kg, ip administered on days 1, 5 and 9 (reference value: 10 days); type: functional; details: route intraperitoneal
[24] = tested on: B16; assay: Antitumor activity against mouse B16 cells allografted in C57BL/6 mouse assessed as prolongation of host survival at 0.90 mg/kg, ip administered on days 1,5 and 9; type: functional; details: route intraperitoneal; summary of the method: as §7
[25] = tested on: P388/VCR; assay: Antitumor activity against mouse P388/VCR cells allografted in CD2F1 mouse assessed as increase in host lifespan at 1.08 mg/kg, ip administered on days 1, 5 and 9; type: functional; details: route intraperitoneal; summary of the method: as §4
[26] = tested on: P388/S; assay: Antitumor activity against mouse P388/S cells allografted in CD2F1 mouse assessed as increase in host lifespan at 0.648 mg/kg, ip administered on days 1, 5 and 9; type: functional; details: route intraperitoneal; summary of the method: as §4
[27] = Antitumor activity against mouse P388/VCR/I/63 cells allografted in Dublin-CDF1 mouse assessed as increase in host lifespan at 2.0 mg/kg, ip administered on days 1, 5 and 9; type: functional; details: route intraperitoneal
[28] = tested on: P388/VCR; assay: Antitumor activity against mouse P388/VCR cells allografted in B6D2F1 mouse assessed as increase in host lifespan at 1.20 mg/kg, ip administered on days 1, 5 and 9; type: functional; details: dose 1.2 mg/kg; route intraperitoneal; summary of the method: as §5
[29] = Antitumor activity against mouse P1534 cells allografted in DBA2 mouse assessed as tumor growth inhibition at 0.20 mg/kg, ip administered daily for 8 to 10 days; type: functional; details: route intraperitoneal, read-out: TGI; summary of the method: as §2
[30] = tested on: P388/S; assay: Antitumor activity against mouse P388/S cells allografted in CD2F1 mouse assessed as increase in host lifespan at 1.08 mg/kg, ip administered on days 1, 5 and 9; type: functional; details: route intraperitoneal; summary of the method: as §4
[31] = tested on: P388/VCR; assay: Antitumor activity against mouse P388/VCR cells allografted in CD2F1 mouse assessed as increase in host lifespan at 1.80 mg/kg, ip administered on days 1, 5 and 9; type: functional; details: dose 1.8 mg/kg; route intraperitoneal; summary of the method: as §6
[32] = Antitumor activity against mouse P1534 cells allografted in DBA2 mouse assessed as tumor growth inhibition at 0.30 mg/kg, ip administered daily for 8 to 10 days; type: functional; details: route intraperitoneal, read-out: TGI; summary of the method: as §2
[33] = tested on: B16; assay: Antitumor activity against mouse B16 cells allografted in C57BL/6 mouse assessed as prolongation of host survival at 1.20 mg/kg, ip administered on days 1,5 and 9; type: functional; details: route intraperitoneal; summary of the method: as §7
[34] = tested on: P388/VCR; assay: Antitumor activity against mouse P388/VCR cells allografted in B6D2F1 mouse assessed as increase in host lifespan at 0.60 mg/kg, ip administered on days 1, 5 and 9; type: functional; details: dose 0.6 mg/kg; route intraperitoneal; summary of the method: as §5
[35] = Toxicity in iv dosed mouse assessed as lethality; type: organism-based; details: in vivo
[36] = tested on: Mus musculus; assay: Toxicity in CD2F1 mouse allografted with mouse P388/VCR cells at 3.00 mg/kg, ip administered on days 1, 5 and 9; type: organism-based; design: dose 3 mg/kg, route intraperitoneal; details: in vivo

## CC[C@]1(O)C[C@H]2CN(CCc3c([nH]c4ccccc34)[C@@](C(=O)OC)(c3cc4c(cc3OC)N(C)[C@H]3[C@@](O)(C(=O)NC)[C@H](O)[C@]5(CC)C=CCN6CC[C@]43[C@@H]65)C2)C1.O=S(=O)(O)O
[1]
  inhibition in vivo at 0.1 mg/kg: 0%
[2]
  Activity: 15%
[3]
  inhibition in vivo at 0.25 mg/kg: 76%
[4]
  inhibition in vivo at 0.2 mg/kg: 76%
[5]
  inhibition in vivo at 0.2 mg/kg: 51%
[6]
  inhibition in vivo at 0.4 mg/kg: 76%
[7]
  Activity: 24.6 g
[8]
  inhibition in vivo at 0.05 mg/kg: 0%
[9]
  inhibition in vivo at 0.1 mg/kg: 0%
[10]
  Activity: 3%
[11]
  inhibition in vivo at 0.3 mg/kg: 76%
[12]
  inhibition in vivo at 0.05 mg/kg: 0%
[13]
  inhibition in vivo at 0.4 mg/kg: 76%
[14]
  Activity: Toxic
[15]
  inhibition in vivo at 0.3 mg/kg: 76%

## CC[C@]1(O)C[C@@H]2CN(CCc3c([nH]c4ccccc34)[C@@](C(=O)OC)(c3cc4c(cc3OC)N(C)[C@H]3[C@@](O)(C(N)=O)[C@H](O)[C@]5(CC)C=CCN6CC[C@]43[C@@H]65)C2)C1.O=S(=O)(O)O [VINDESINE SULFATE]
[1]
  inhibition in vivo at 0.1 mg/kg: 0%
[2]
  Activity: 15%
[3]
  inhibition in vivo at 0.25 mg/kg: 76%
[16]
  Activity: 4%
[17]
  Activity: 5%
[18]
  Activity: Toxic
[19]
  Activity: 34.9 g
[20]
  Activity: 138%
[4]
  inhibition in vivo at 0.2 mg/kg: 76%
[5]
  inhibition in vivo at 0.2 mg/kg: 51%
[6]
  inhibition in vivo at 0.4 mg/kg: 76%
[21]
  survival at 0.6 mg/kg: 117%
[8]
  inhibition in vivo at 0.05 mg/kg: 0%
[9]
  inhibition in vivo at 0.1 mg/kg: 51%
[22]
  Activity: Toxic
[23]
  Activity: 20 days
[24]
  survival at 0.9 mg/kg: 144%
[10]
  Activity: 10%
[11]
  inhibition in vivo at 0.3 mg/kg: 76%
[25]
  Activity: 0%
[26]
  Activity: 96%
[27]
  Activity: 100%
[28]
  Activity: 3%
[29]
  inhibition in vivo at 0.2 mg/kg: 51%
[30]
  Activity: 129%
[31]
  Activity: -8%
[32]
  inhibition in vivo at 0.3 mg/kg: 76%
[12]
  inhibition in vivo at 0.05 mg/kg: 0%
[13]
  inhibition in vivo at 0.4 mg/kg: 76%
[33]
  survival at 1.2 mg/kg: 155%
[34]
  Activity: 0%
[14]
  Activity: Toxic
[35]
  LD50: 6.3 mg/kg
[15]
  inhibition in vivo at 0.3 mg/kg: 76%
[36]
  Activity: Toxic
